Source: ChEMBL document CHEMBL1132248, “2,4-Diphenyl furan diamidines as novel anti-Pneumocystis carinii pneumonia agents” (J Med Chem, 1999)
Several values for one entry are separate records, joined by “and”; a condition that tells them apart may be missing. Equal values may be shown once.

Legend:
Rattus norvegicus [1] = assay: Percentage control of Pneumocystis carinii pneumonia in immunosuppressed rat at 0.25 uM/Kg/d administered intravenously; format: functional
Method in brief: (§1)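 Immunosuppressed rats with Pneumocystis carinii pneumonia were given test agent intravenously. The read-out was cysts per g of lung tissue, expressed as percent of pooled saline-treated controls (n = 46). Values below 1% of control fall within experimental error.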

Rattus norvegicus [2] = assay: Percentage control of Pneumocystis carinii pneumonia in immunosuppressed rat at 10 uM/Kg/d administered intravenously; format: functional; method in brief: as §1
Rattus norvegicus [3] = assay: Percentage control of Pneumocystis carinii pneumonia in immunosuppressed rat at 20 uM/Kg/d administered intravenously; format: functional; method in brief: as §1
Rattus norvegicus [4] = assay: Percentage control of Pneumocystis carinii pneumonia in immunosuppressed rat at 5 uM/Kg/d administered intravenously; format: functional; method in brief: as §1
Rattus norvegicus [5] = assay: Toxicity in immunosuppressed rat after administration of 5 uM/Kg/d; format: organism-based; settings: in vivo
Method in brief: (§2)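 Immunosuppressed rats with Pneumocystis carinii pneumonia; compounds given intravenously at the daily dose named in each line. Toxicity scored on a five-level scale from 0 to 5+; the paper calls the scores anecdotal rather than definitive. The same study scored lung cysts per gram against pooled saline controls (n = 46).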

Rattus norvegicus [6] = assay: Toxicity in immunosuppressed rat after administration of 0.2 5 uM/Kg/d; format: organism-based; settings: in vivo; method in brief: as §2
Rattus norvegicus [7] = assay: Toxicity in immunosuppressed rat after administration of 10 uM/Kg/d; format: organism-based; settings: in vivo; method in brief: as §2
Rattus norvegicus [8] = assay: Toxicity in immunosuppressed rat after administration of 1 uM/kg/day; format: organism-based; settings: in vivo; method in brief: as §2
[9] = The compound was tested for the increase in thermal melting of d(CGCGAATTCGCG)2.
Nucleic Acid [10] = system: Nucleic Acid
Rattus norvegicus [11] = assay: Percentage control of Pneumocystis carinii pneumonia in immunosuppressed rat at 1 uM/Kg/d administered intravenously; format: functional; method in brief: as §1
Rattus norvegicus [12] = assay: Toxicity in immunosuppressed rat after administration of 1 uM/Kg/d.; format: organism-based; settings: in vivo; method in brief: as §2
Rattus norvegicus [13] = assay: Toxicity in immunosuppressed rat after administration of 10 uM/Kg/d.; format: organism-based; settings: in vivo; method in brief: as §2
Rattus norvegicus [14] = assay: Percentage control of Pneumocystis carinii pneumonia in immunosuppressed rat at 10 uM/Kg/d administered intravenously.; format: functional; method in brief: as §1
Rattus norvegicus [15] = assay: Percentage control of Pneumocystis carinii pneumonia in immunosuppressed rat at 22 uM/Kg/d administered intravenously; format: functional; method in brief: as §1
Nucleic Acid [16] = system: Nucleic Acid; remark: listed apart in the source

Row | SMILES | Control (Rattus norvegicus [2]) | ΔTm [9] | ΔTm (Nucleic Acid [10]) | Toxicity (Rattus norvegicus [13]) | other results
1 | CC(C)/N=C(/N)c1ccc(-c2coc(-c3ccc(/C(N)=N\C(C)C)cc3)c2)cc1.Cl.Cl | 0.04% and 0.08% | 10.9 | 17.6 | – | Control (Rattus norvegicus [1]): 110.5%; Control (Rattus norvegicus [3]): 0%; Control (Rattus norvegicus [4]): 0.08%; Toxicity (Rattus norvegicus [5]): 0; Toxicity (Rattus norvegicus [6]): 0; Toxicity (Rattus norvegicus [7]): 0; Toxicity (Rattus norvegicus [8]): 0
2 | Cc1oc(-c2ccc(C(=N)N)cc2)c(C)c1-c1ccc(C(=N)N)cc1.Cl.Cl | 0.89% | 6.5 | 17 | – | –
3 | Cl.Cl.N=C(NC1CCCC1)c1ccc(-c2coc(-c3ccc(C(=N)NC4CCCC4)cc3)c2)cc1 | 0.16% | 13.6 | 20.4 | 0 | Control (Rattus norvegicus [11]): 1.79%; Toxicity (Rattus norvegicus [12]): 0
4 | Cc1oc(-c2ccc(/C(N)=N\C(C)C)cc2)c(C)c1-c1ccc(/C(N)=N\C(C)C)cc1.Cl.Cl | 24.43% | 5.4 | 12.5 | 0 | –
5 | Cl.Cl.N=C(N)c1ccc(-c2coc(-c3ccc(C(=N)N)cc3)c2)cc1 | 0.3% | 9.1 | 19 | – | Toxicity (Rattus norvegicus [7]): 0
6 | c1cc(-c2coc(-c3ccc(C4=NCCN4)cc3)c2)ccc1C1=NCCN1 | – | 7.2 | 16.8 | – | –
7 | Cl.Cl.N=C(NC1CC1)c1ccc(-c2coc(-c3ccc(C(=N)NC4CC4)cc3)c2)cc1 | – | 10.9 | 23.2 | 0 | Control (Rattus norvegicus [14]): 0.01%
8 | N=C(N)c1ccc(OCCCCCOc2ccc(C(=N)N)cc2)cc1 [PENTAMIDINE] | – | 4.8 | – | – | Control (Rattus norvegicus [15]): 2.3%; ΔTm (Nucleic Acid [16]): 12.6
9 | CC(C)C/N=C(/N)c1ccc(-c2coc(-c3ccc(/C(N)=N\CC(C)C)cc3)c2)cc1 | – | 9.3 | 20.4 | – | –
